Drawing on ChEMBL document CHEMBL3272297, “Lipophilicity and serotonin agonist activity in a series of 4-substituted mescaline analogues” (J Med Chem, 1977), this text covers ED50, logD and Ratio ED50 for seven compounds.

Structures are written as SMILES.

For series [1], the species on record is Ovis aries. Put plainly: Agonist activity at serotonin receptor in sheep umbilical artery assessed increase of mescaline-induced contraction. The series is classed as tissue-based. The method in brief: (§1)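 Serotonin-receptor agonism measured in an isolated sheep umbilical artery preparation from dose-response curves giving ED50 values. The ratio (mescaline ED50 / compound ED50) is calculated from the data within each experimental series, with mescaline run as a time control. Data are reported over n tissues with the standard error of the geometric mean.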

The nature of series [2]: 1-Octanol-water partition coefficient, log P of the compound at pH 8. The series is classed as physicochemical.
The species named for series [3] is Ovis aries. Nature of the series: Potency ratio, ratio of mescaline ED50 to compound ED50 for serotonin receptor in sheep umbilical artery assessed increase of mescaline-induced contraction. The class given is tissue-based. In a few lines:
as §1

One may read the logD as the decadic logarithm of the distribution of all forms, ionised or not, between an organic phase and buffer at a given pH. For `COc1cc(CCN)cc(OC)c1OCc1ccccc1`, the ED50 in the series filed under Ovis aries [1] is 4.6 ×10⁻⁷ M. The pH-dependent lipophilicity (logD) in series [2] is 2.4. Also, the Ratio ED50 in the series listed under Ovis aries [3] was determined as 3.04.

`CCCCOc1c(OC)cc(CCN)cc1OC` gave an ED50 in the series listed under Ovis aries [1] of 1.1 ×10⁻⁶ M. The logD in series [2] stood at 2.32. The Ratio ED50 in the series filed under Ovis aries [3] was 1.27.

In turn, `COc1cc(CCN)cc(OC)c1OC` [MESCALINE] returned an ED50 in the series listed under Ovis aries [1] of 1.4 ×10⁻⁶ M. The compound also yielded a pH-dependent lipophilicity (logD) in series [2] of 0.78.

In the series listed under Ovis aries [1], `COc1cc(CCN)cc(OC)c1Br` came in with an ED50 of 1.85 ×10⁻⁷ M. The same compound gave a pH-dependent lipophilicity (logD) in series [2] of 2.03. Moreover, the Ratio ED50 in the series listed under Ovis aries [3] came to 7.57.

As for `COc1cc(CCN)cc(OC)c1OC(C)C`, the ED50 in the series listed under Ovis aries [1] turned out to be 5 ×10⁻⁷ M. For the same compound, the logD in series [2] was 1.52. Moreover, the Ratio ED50 in the series listed under Ovis aries [3] turned out to be 2.8.

As to `CCOc1c(OC)cc(CCN)cc1OC`, in the series listed under Ovis aries [1], the ED50 was 6.8 ×10⁻⁷ M. The compound also returned a pH-dependent lipophilicity (logD) in series [2] of 1.11. Moreover, the Ratio ED50 in the series listed under Ovis aries [3] amounted to 2.06.

On to `CCCOc1c(OC)cc(CCN)cc1OC`, for which the ED50 in the series filed under Ovis aries [1] is 3.8 ×10⁻⁷ M. The logD in series [2] was 1.7. Further, the Ratio ED50 in the series listed under Ovis aries [3] worked out at 3.68.
